Data published in publication PMC8530377 (Journal of medicinal chemistry, 2021).

Key:
[1] = system: GABAA receptor-mediated IPSCs in VTA neurons; assay: Whole cell electrophysiology, evoked IPSCs in VTA neurons of acute brain slices; format: cell-based, rat; conditions: 10 μM; compared to 5 μM DAMGO and 10 μM morphine
hMOR (Gz) = hMOR (Gz) (Homo sapiens, UniProt P35372); assay: cell-based; conditions: read-out: Emax at Gz
hMOR (β-arrestin2) = hMOR (β-arrestin2) (Homo sapiens, UniProt P35372); assay: cell-based; conditions: for Emax: read-out: β-arrestin2 recruitment Emax (BRET)
hMOR (Gi-1) = hMOR (Gi-1) (Homo sapiens, UniProt P35372); assay: cell-based; conditions: for Emax: read-out: Gi-1 Emax
murine MOR = murine MOR (Mus musculus, UniProt P42866); assay: BRET-based Nb33 recruitment assay, mMOR; format: cell-based; conditions: for Nb33 recruitment efficacy at murine MOR: HEK293-T cells, compared to DAMGO
hMOR (GoA and GoB) = hMOR (GoA and GoB) (Homo sapiens, UniProt P35372); assay: cell-based; conditions: read-out: Emax at GoA and GoB
hMOR (β-arrestin1) = hMOR (β-arrestin1) (Homo sapiens, UniProt P35372); format: cell-based
hMOR (human MOR) = hMOR (human MOR) (Homo sapiens, UniProt P35372); assay: biochemical; format: binding
C57BL/6J mice [2] = conditions: mouse, in vivo
DOR = assay: BRET Gi-1 activation assay at DOR; format: cell-based
In short: (§1)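 Cells were plated in 6-well dishes (700,000–800,000 cells/well) or 10 cm dishes and transfected 2–4 h later with receptor:Gα-RLuc8:Gβ:Gγ-GFP2 at 1:1:1:1. The next day they were replated on poly-D-lysine 96-well plates (30,000–50,000 cells/well). One day later, in HBSS + 20 mM HEPES pH 7.4 with coelenterazine 400a, cells equilibrated 5 min, then drug 5 min. BRET2 ratio was GFP2 (510 nm)/RLuc8 (395 nm), sixth of six serial reads.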

mice [3] = assay: Respiratory rate, CLAMS; format: in vivo, mouse
mice [4] = assay: Locomotor effect, CLAMS; format: in vivo, mouse
hMOR = hMOR (Homo sapiens, UniProt P35372); assay: cell-based
[5] = system: MOR KO, KOR KO and DOR KO mice; assay: 55 °C tail withdrawal antinociception in opioid receptor knock-out mice; format: in vivo, mouse; conditions: 10 mg/kg, sc, relative to WT
KOR = assay: BRET Gi-1 activation assay at KOR; format: cell-based
In short: as §1

MOR = conditions: cited from earlier work
C57BL/6J mice [6] = conditions: sc; cited from earlier work
[7] = 45 mg/kg, sc (15-fold antinociceptive ED50)

murine MOR, sequence (P42866 whole entry): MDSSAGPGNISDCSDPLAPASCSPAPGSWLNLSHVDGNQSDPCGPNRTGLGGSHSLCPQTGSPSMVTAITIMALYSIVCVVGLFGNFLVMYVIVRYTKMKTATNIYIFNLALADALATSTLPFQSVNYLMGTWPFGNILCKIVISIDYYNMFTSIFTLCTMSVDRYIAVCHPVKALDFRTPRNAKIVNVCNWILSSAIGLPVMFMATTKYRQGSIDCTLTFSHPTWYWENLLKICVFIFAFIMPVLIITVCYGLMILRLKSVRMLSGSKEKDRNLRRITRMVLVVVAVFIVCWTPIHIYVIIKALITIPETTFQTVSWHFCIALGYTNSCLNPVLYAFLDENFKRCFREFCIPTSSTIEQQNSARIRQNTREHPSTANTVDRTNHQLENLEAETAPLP
hMOR (Gi-1), sequence (P35372 whole entry): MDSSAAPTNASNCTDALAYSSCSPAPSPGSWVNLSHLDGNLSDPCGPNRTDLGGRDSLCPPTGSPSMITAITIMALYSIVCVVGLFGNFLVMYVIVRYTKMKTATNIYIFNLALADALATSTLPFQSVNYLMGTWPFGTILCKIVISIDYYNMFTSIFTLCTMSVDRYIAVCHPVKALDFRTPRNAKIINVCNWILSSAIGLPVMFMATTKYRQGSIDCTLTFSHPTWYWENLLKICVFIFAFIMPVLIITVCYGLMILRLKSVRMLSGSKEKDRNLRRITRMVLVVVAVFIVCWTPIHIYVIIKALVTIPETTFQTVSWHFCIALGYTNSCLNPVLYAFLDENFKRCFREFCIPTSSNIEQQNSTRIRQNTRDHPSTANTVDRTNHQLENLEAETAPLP
hMOR (β-arrestin1), sequence (P35372 whole entry): as above
hMOR (GoA and GoB), sequence (P35372 whole entry): as above
hMOR (β-arrestin2), sequence (P35372 whole entry): as above
hMOR (Gz), sequence (P35372 whole entry): as above
hMOR (human MOR), sequence (P35372 whole entry): as above
hMOR, sequence (P35372 whole entry): as above

Compound | mean inhibition of evoked IPSCs [1] | Emax (hMOR (Gz)) [%] | β-arrestin2 recruitment (BRET), words (hMOR (β-arrestin2)) | Emax (hMOR (β-arrestin2)) [%] | Emax (hMOR (Gi-1)) [%] | Nb33 recruitment efficacy at murine MOR (murine MOR) | Emax (hMOR (GoA and GoB)) [%] | β-arrestin1 recruitment (BRET), words (hMOR (β-arrestin1)) | Ki (hMOR (human MOR)) [µM] | place conditioning (CPP/CPA) (C57BL/6J mice [2]) | Nb33 recruitment efficacy (literature) (MOR) [%] | other results
CC[C@@H]1CN2CC[C@@]3(O)C(=Nc4cccc(-c5ccccc5)c43)[C@@H]2C[C@@H]1/C(=C\OC)C(=O)OC [Compound 4, Methyl(E)-2-((2S,3S,7aS,12bS)-3-ethyl-7a-hydroxy-8-phenyl-1,2,3,4,6,7,7a,12b-octahydroindolo[2,3-a]quinolizin-2-yl)-3-methoxyacrylate] | smaller | 79 to 86 | not measurable | < 10 | 60 to 70 | 15–18% | 63 to 75 | failed to show recruitment | 0.015 to 0.017 |  |  | 
CC[C@@H]1CN2CC[C@@]3(O)C(=Nc4cccc(C)c43)[C@@H]2C[C@@H]1/C(=C\OC)C(=O)OC [Compound 5, Methyl(E)-2-((2S,3S,7aS,12bS)-3-ethyl-7a-hydroxy-8-methyl-1,2,3,4,6,7,7a,12b-octahydroindolo[2,3-a]quinolizin-2-yl)-3-methoxyacrylate] | smaller | 79 to 86 | not measurable | < 10 | 60 to 70 | 15–18% | 63 to 75 | failed to show recruitment | 0.015 to 0.017 |  |  | 
CC[C@@H]1CN2CC[C@@]3(O)C(=Nc4cccc(-c5ccoc5)c43)[C@@H]2C[C@@H]1/C(=C\OC)C(=O)OC [Compound 6 (SC13), Methyl(E)-2-((2S,3S,7aS,12bS)-3-ethyl-8-(furan-3-yl)-7a-hydroxy-1,2,3,4,6,7,7a,12b-octahydroindolo[2,3-a]quinolizin-2-yl)-3-methoxyacrylate] | smaller | 79 to 86 | not measurable | < 10 | 60 to 70 |  | 63 to 75 | failed to show recruitment |  | no signs of CPP or CPA |  | EC50 (hMOR (Gi-1)): 0.145 µM; EC50 (murine MOR): 0.012 µM; fold lower potency at DOR versus MOR, Gi-1 activation (DOR): ~ 100 fold; respiratory effects (breath rate) (mice [3]; [7]): no statistically significant respiratory effects; locomotor effect (mice [4]; [7]): no hyperlocomotion; EC50 (hMOR): 0.73 µM; antinociception in MOR KO mice [5]: significantly reduced; antinociception in KOR KO mice ([5]; p = 0.058): remained intact; antinociception in DOR KO mice ([5]; p = 0.13): remained intact; fold lower potency at KOR versus MOR, Gi-1 activation (KOR): ~ 100 fold
C[C@@H](Cc1ccsc1)NC(=O)NC[C@H](Cc1ccc(O)cc1)N(C)C [PZM21] |  |  |  |  |  |  |  |  |  |  | 38 | 
COc1ccsc1CNCC[C@@]1(c2ccccn2)CCOC2(CCCC2)C1 [TRV130] |  |  |  |  |  |  |  |  |  |  | 42 | 
CN1CC[C@]23c4c5ccc(O)c4O[C@H]2[C@@H](O)C=C[C@H]3[C@H]1C5 [morphine, reference compound] |  |  |  |  |  |  |  |  |  | showed CPP |  | respiratory effects (breath rate) (mice [3]; 30 mg/kg, sc): significant respiratory depression for 60 min; locomotor effect (mice [4]; 10 and 30 mg/kg, sc (5-fold and 15-fold ED50)): hyperlocomotion effects; antinociception ED50 (95% CI), literature (C57BL/6J mice [6]): 2.48 (1.57–3.87) mg/kg
